The test system of test [1] is Candida albicans. In words: Antifungal activity against Candida albicans MTCC 227 after 48 hrs by broth microdilution method. The class given is functional. The settings on record: MTCC 227, 48 h. On the technique in general: Dilution methods test growth across graded concentrations, often in twofold steps.
Test [2] deals with Vibrio cholerae. Briefly: Antibacterial activity against Vibrio cholerae MTCC 3906 after 24 hrs by broth microdilution method. The format is functional. Conditions: MTCC 3906, 24 h.
Test [3] concerns Clostridium tetani. In words: Antibacterial activity against Clostridium tetani MTCC 449 after 24 hrs by broth microdilution method. The format is functional. Conditions: MTCC 449, 24 h.
The test system of test [4] is Bacillus subtilis. In words: Antibacterial activity against Bacillus subtilis MTCC 441 after 24 hrs by broth microdilution method. The class given is functional. Conditions: MTCC 441, 24 h.
Test [5] concerns Escherichia coli. Briefly: Antibacterial activity against Escherichia coli MTCC 443 after 24 hrs by broth microdilution method. The class given is functional. Conditions: MTCC 443, 24 h.
The subject of test [6] is Salmonella typhi. In words: Antibacterial activity against Salmonella typhi MTCC 98 after 24 hrs by broth microdilution method. The format is functional, Salmonella enterica subsp. enterica serovar Typhi. Conditions: Salmonella enterica, MTCC 98, 24 h.
A short description of test [7]: Antioxidant activity assessed as ascorbic acid equivalent ferric ion reducing activity per 100 gram at 200 ug/ml by FRAP assay. The class given is functional.
The test system of test [8] is Mycobacterium tuberculosis. Briefly: Antimycobacterial activity against Mycobacterium tuberculosis H37Rv at 250 ug/ml. The format is functional. Put shortly:
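M. tuberculosis H37Rv tested on L.J. (Löwenstein–Jensen) medium.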

The test system of test [9] is Streptococcus pneumoniae. Briefly: Antibacterial activity against Streptococcus pneumoniae MTCC 1936 after 24 hrs by broth microdilution method. The format is functional. The settings on record: MTCC 1936, 24 h.
Test [10] has as its system Aspergillus fumigatus. In words: Antifungal activity against Aspergillus fumigatus MTCC 3008 after 48 hrs by broth microdilution method. The settings on record: MTCC 3008, 48 h. The class given is functional.

The structures appear in SMILES notation. Converted amounts (≈) assume the structure as drawn.

As for `Cc1nn(-c2ccc(Cl)c(Cl)c2)c2c1[C@@H]1c3cc4cccc(C)c4nc3SC[C@@H]1CO2`, the MIC – broadly, the lowest concentration found to suppress growth – in test [1] came out at 500 µg/mL (≈ 1070 µM); in test [2] it was 250 µg/mL (≈ 534 µM); in test [3], 250 µg/mL (≈ 534 µM); in [4], 200 µg/mL (≈ 427 µM); in test [5], 250 µg/mL (≈ 534 µM); in test [6], 250 µg/mL (≈ 534 µM). In addition, the MIC in [9] was 62.5 µg/mL (≈ 133 µM); in test [10], 1000 µg/mL (≈ 2130 µM). For the same molecule, in [7], the Activity is 61.7 mmol. In addition, the inhibition (usually the share of the control response that was lost under treatment) at 250 µg/mL in [8] was 38%.

Regarding `Cc1nn(-c2ccccc2)c2c1[C@@H]1c3c(ccc4c(C)cc(=O)oc34)OC[C@@H]1C(C)(C)O2`, the minimal inhibitory concentration (MIC) was determined as 1000 µg/mL (≈ 2330 µM) in test [1]; 250 µg/mL (≈ 583 µM) in test [2]; 500 µg/mL (≈ 1170 µM) in test [3]; 200 µg/mL (≈ 467 µM) in [4]; 250 µg/mL (≈ 583 µM) in [5]; 250 µg/mL (≈ 583 µM) in test [6]. In addition, the MIC in [9] and in [10] was 200 µg/mL (≈ 467 µM) each time. For the same molecule, the Activity in test [7] worked out at 146 mmol. In test [8], this molecule showed an inhibition at 250 µg/mL of 65%.

For `Cc1ccc(-n2nc(C)c3c2OC[C@H]2COc4ccc5c(C)cc(=O)oc5c4[C@@H]32)cc1`, the MIC in [1] was found to be 1000 µg/mL (≈ 2410 µM); in test [2] it was 200 µg/mL (≈ 483 µM); in [3] it was 200 µg/mL (≈ 483 µM); in [4], 250 µg/mL (≈ 603 µM); in test [5], 200 µg/mL (≈ 483 µM); in test [6] it was 250 µg/mL (≈ 603 µM). Further, the MIC in test [9] and in test [10] was 250 µg/mL (≈ 603 µM) in each case. In [7], the Activity turned out to be 213 mmol. The same molecule displayed an inhibition at 250 µg/mL in test [8] of 32%.

Turning to `Cc1ccc(-n2nc(C)c3c2OC[C@H]2CSc4nc5c(C)cccc5cc4[C@@H]32)cc1`, the MIC in test [1] was 1000 µg/mL (≈ 2420 µM); in [2] it was 125 µg/mL (≈ 302 µM); in test [3], 250 µg/mL (≈ 605 µM); in test [4], 200 µg/mL (≈ 484 µM); in test [5], 100 µg/mL (≈ 242 µM); in test [6] it was 125 µg/mL (≈ 302 µM). For the same molecule, the MIC in test [9] and in [10] was 200 µg/mL (≈ 484 µM) each time. For the same molecule, the Activity in [7] was found to be 112 mmol. Also, testing at 250 µg/mL in test [8] gave an inhibition of 63%.

Consider `Cc1nn(-c2ccccc2)c2c1[C@@H]1c3cc4ccccc4nc3SC[C@@H]1CO2`, for which the MIC in test [1] amounted to 500 µg/mL (≈ 1300 µM); in test [2] it was 100 µg/mL (≈ 259 µM); in [3], 62.5 µg/mL (≈ 162 µM); in test [4] it was 200 µg/mL (≈ 519 µM); in test [5] it was 100 µg/mL (≈ 259 µM); in [6], 125 µg/mL (≈ 324 µM). The MIC came to 200 µg/mL (≈ 519 µM) in test [9] and 500 µg/mL (≈ 1300 µM) in test [10]. Also, in [7], the Activity amounted to 126 mmol. The same molecule gave an inhibition at 250 µg/mL in test [8] of 87%.

As for `COC1=CC(=O)C[C@@H](C)[C@]12Oc1c(Cl)c(OC)cc(OC)c1C2=O` [GRISEOFULVIN], the results for the MIC in test [1] and in [10] were 500 µg/mL (≈ 1420 µM) and 100 µg/mL (≈ 283 µM), respectively.

As to `Cc1nn(-c2cc(Cl)ccc2Cl)c2c1[C@@H]1c3cc4cccc(C)c4nc3SC[C@@H]1CO2`, the MIC worked out at 1000 µg/mL (≈ 2130 µM) in test [1]; 100 µg/mL (≈ 213 µM) in test [2]; 100 µg/mL (≈ 213 µM) in [3]; 100 µg/mL (≈ 213 µM) in test [4]; 62.5 µg/mL (≈ 133 µM) in test [5]; 200 µg/mL (≈ 427 µM) in test [6]. For the same molecule, the MIC amounted to 250 µg/mL (≈ 534 µM) in test [9] and 1000 µg/mL (≈ 2130 µM) in test [10]. Besides, the Activity in test [7] amounted to 129 mmol. This molecule came in with an inhibition at 250 µg/mL in [8] of 49%.

On to `Cc1nn(-c2cccc(Cl)c2)c2c1[C@@H]1c3c(ccc4c(C)cc(=O)oc34)OC[C@@H]1C(C)(C)O2`, for which the MIC in test [1] came out at 500 µg/mL (≈ 1080 µM); in test [2], 250 µg/mL (≈ 540 µM); in test [3] it was 200 µg/mL (≈ 432 µM); in test [4], 200 µg/mL (≈ 432 µM); in [5] it was 200 µg/mL (≈ 432 µM); in test [6], 200 µg/mL (≈ 432 µM). In addition, the values for the MIC in test [9] and in test [10] were 62.5 µg/mL (≈ 135 µM) and 1000 µg/mL (≈ 2160 µM), respectively. Moreover, the Activity in test [7] turned out to be 225 mmol. This molecule also came in with an inhibition at 250 µg/mL in [8] of 29%.

Regarding `Cc1nn(-c2cccc(Cl)c2)c2c1[C@@H]1c3cc4cccc(C)c4nc3SC[C@@H]1CO2`, the MIC in [1] was found to be 1000 µg/mL (≈ 2300 µM); in test [2], 200 µg/mL (≈ 461 µM); in test [3], 200 µg/mL (≈ 461 µM); in test [4], 250 µg/mL (≈ 576 µM); in test [5] it was 250 µg/mL (≈ 576 µM); in test [6], 500 µg/mL (≈ 1150 µM). Further, the MIC in [9] was found to be 250 µg/mL (≈ 576 µM); in [10], 200 µg/mL (≈ 461 µM). In test [7], the Activity came out at 125 mmol. In addition, in test [8], the inhibition at 250 µg/mL was 82%.

`Cc1nn(-c2ccc(Cl)c(Cl)c2)c2c1[C@@H]1c3c(ccc4c(C)cc(=O)oc34)OC[C@@H]1CO2`: the minimal inhibitory concentration (MIC) in test [1] turned out to be 500 µg/mL (≈ 1070 µM); in test [2], 125 µg/mL (≈ 266 µM); in test [3], 100 µg/mL (≈ 213 µM); in [4] it was 250 µg/mL (≈ 533 µM); in test [5], 250 µg/mL (≈ 533 µM); in test [6], 250 µg/mL (≈ 533 µM). In addition, the MIC is 250 µg/mL (≈ 533 µM) in test [9] and 500 µg/mL (≈ 1070 µM) in test [10]. The Activity in test [7] amounted to 120 mmol. This molecule also registered an inhibition at 250 µg/mL in test [8] of 20%.

Take `Cc1nn(-c2cc(Cl)ccc2Cl)c2c1[C@@H]1c3cc4ccccc4nc3SC[C@@H]1CO2`: the minimal inhibitory concentration (MIC) in [1] was 500 µg/mL (≈ 1100 µM); in [4], 100 µg/mL (≈ 220 µM); in [5], 250 µg/mL (≈ 550 µM); in [9] it was 200 µg/mL (≈ 440 µM); in test [10] it was > 1000 µg/mL. The Activity in test [7] was determined as 158 mmol.

Source of the values: ChEMBL document CHEMBL2331438, “An efficient domino reaction in ionic liquid: synthesis and biological evaluation of some pyrano- and thiopyrano-fused heterocycles” (2013).
